Test results taken from ChEMBL document CHEMBL5137109, “Tunable Cysteine-Targeting Electrophilic Heteroaromatic Warheads Induce Ferroptosis” (J Med Chem, 2022).
Calls of active or inactive are those of the source. The calls are words filed in the database; no cut-off is given here.

Legend:
[1] = test system: NCI-H522; experiment: Cytotoxicity against human NCI-H522 cells assessed as reduction in cell viability incubated for 3 days by methylene blue staining based analysis; assay type: functional; conditions: NCI-H522, 72 h
[2] = test system: HCT-116; experiment: Cytotoxicity against human HCT-116 cells assessed as reduction in cell viability incubated for 3 days by methylene blue staining based analysis; assay type: functional; conditions: HCT-116, 72 h
[3] = Selectivity ratio of IC50 for human HCT-116 cells to IC50 for human NCI-H522 cells by methylene blue staining based analysis; assay type: functional
[4] = test system: NCI-H522; experiment: Induction of lipid peroxidation in human NCI-H522 cells assessed as increase in C11-BODIPY oxidation at 20 uM incubated for 6 hrs by flow cytometry; assay type: functional, cell-based
Summary of the method: (§1)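 NCI-H522 cells (~70% density) plated in dishes overnight, then treated with compound or DMSO plus C11-BODIPY 581/591 (1 μM) added at treatment. After 3 h or 6 h, cells washed, trypsinized, resuspended in PBS with 2% FBS and analysed by flow cytometry (preferably 20×10³ cells). Oxidation compared with DMSO treatment.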

[5] = test system: NCI-H522; experiment: Cytotoxicity against human NCI-H522 cells assessed as reduction in cell survival at 2 uM incubated for 3 days in presence of ferroptosis inhibitor, liproxstatin-1 by methylene blue staining based analysis; assay type: functional; conditions: time 3.0 day
Summary of the method: (§2)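 NCI-H522 cells seeded at 25×10³/well (n=3), adhered overnight, then exposed to compound with or without liproxstatin-1 (0.25 μM). After 3 days, methylene blue staining with HCl elution and A668. Results given as % relative to DMSO control, mean ± SD, n=3, one-way ANOVA. Fold change is IC50 (with liproxstatin-1)/IC50 (alone).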

[6] = test system: NCI-H522; experiment: Cytotoxicity against human NCI-H522 cells assessed as reduction in cell viability incubated for 3 days in presence of ferroptosis inhibitor, liproxstatin-1 by methylene blue staining based analysis; assay type: functional; conditions: NCI-H522, 72 h; summary of the method: as §2
[7] = Ratio of IC50 for cytotoxicity against human NCI-H522 cells in presence of ferroptosis inhibitor, liproxstatin-1 to IC50 for cytotoxicity against human NCI-H522 cells; assay type: functional
Summary of the method: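 NCI-H522 cells, 25*10³/well (n=3), plated overnight, treated with compound with or without Liproxstatin-1 (0.25 μM). After 3 days, methylene blue in 50% ethanol fix/stain 30 min RT, dye dissolved in 0.1N HCl, A668. Fold change = IC₅₀ with Liproxstatin-1 / IC₅₀ without.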

[8] = test system: HT-1080; experiment: Cytotoxicity against human HT-1080 cells assessed as reduction in cell viability incubated for 3 days by methylene blue staining based analysis; assay type: functional; conditions: HT-1080, 72 h
[9] = test system: MDA-MB-468; experiment: Cytotoxicity against human MDA-MB-468 cells assessed as reduction in cell viability incubated for 3 days by methylene blue staining based analysis; assay type: functional; conditions: MDA-MB-468, 72 h
[10] = test system: MDA-MB-231; experiment: Cytotoxicity against human MDA-MB-231 cells assessed as reduction in cell viability incubated for 3 days by methylene blue staining based analysis; assay type: functional; conditions: MDA-MB-231, 72 h
[11] = test system: HeLa; experiment: Cytotoxicity against human HeLa cells assessed as reduction in cell viability incubated for 3 days by methylene blue staining based analysis; assay type: functional; conditions: 72 h
[12] = test system: U2OS; experiment: Cytotoxicity against human U2OS cells assessed as reduction in cell viability incubated for 3 days by methylene blue staining based analysis; assay type: functional; conditions: 72 h
[13] = Cytotoxicity against human WI-38 cells assessed as reduction in cell viability incubated for 3 days by methylene blue staining based analysis; assay type: toxicity
[14] = Cytotoxicity against mouse MEF cells assessed as reduction in cell viability incubated for 3 days by methylene blue staining based analysis; assay type: toxicity
[15] = test system: NCI-H522; experiment: Induction of lipid peroxidation in human NCI-H522 cells assessed as increase in C11-BODIPY oxidation at 5 uM incubated for 6 hrs by flow cytometry; assay type: functional, cell-based; summary of the method: as §1
[16] = test system: NCI-H522; experiment: Induction of lipid peroxidation in human NCI-H522 cells assessed as increase in C11-BODIPY oxidation at 40 uM incubated for 6 hrs by flow cytometry; assay type: functional, cell-based; summary of the method: as §1

Compound | IC50 [1] | IC50 [2] | further results
C#Cc1nc(C(=O)N2CCN(c3ccc(Cl)cc3)CC2)cs1 | 0.028 µM |  | 
C#CCNC(=O)c1csc(Br)n1 | > 40 µM | > 40 µM | 
C#Cc1sc(-c2ccc(F)cc2)nc1C(=O)OCC | 3.53 µM | > 40 µM | Ratio IC50 [3]: 11.33; Activity [4]: Active
Cn1c(I)nc2ccccc21 | 1.02 µM | 17.5 µM | Ratio IC50 [3]: 17.16; Activity [5]: Active
C#CCNC1CCC(c2csc(C#C)n2)=C1C (stereo not given) | 2.51 µM | > 40 µM | Activity [4]: Active
C=Cc1nc2ccccc2o1 | > 40 µM | > 40 µM | 
C#Cc1csc(Br)n1 | > 40 µM | > 40 µM | 
C#CC(=O)N1CCN(C(c2ccc(Cl)cc2)c2ccc(Cl)cc2)CC1 | 1.13 µM | 3.8 µM | IC50 [6]: 2.88 µM; Ratio IC50 [7]: 2.55; IC50 [8]: 0.376 µM; IC50 [9]: 0.065 µM; IC50 [10]: 0.038 µM; IC50 [11]: 0.303 µM; IC50 [12]: 0.638 µM; IC50 at 3 days [13]: 0.5 µM; IC50 at 3 days [14]: 0.082 µM
c1ccc2scnc2c1 [BENZO[D]THIAZOLE] | > 40 µM | > 40 µM | 
C#Cc1nc(C(=O)Nc2ccc(Cl)cc2)cs1 | 0.54 µM | 15.9 µM | Ratio IC50 [3]: 29.4; Activity [15]: Active
C=Cc1nc(C(=O)OCC)cs1 | > 40 µM | > 40 µM | 
CC#CC1=Nc2ccccc2C(C)(C)O1 | 8.4 µM | > 40 µM | Ratio IC50 [3]: >4.76; Activity [16]: Active
C=Cc1nc2ccccc2[se]1 | 12.2 µM | > 40 µM | Ratio IC50 [3]: >3.27
Cn1cnc2ccccc21 | > 40 µM | > 40 µM | 
Ic1nc2ccccc2s1 | > 40 µM | > 40 µM | 
C#Cc1ncccn1 | > 40 µM | > 40 µM | 
C#Cc1nc(C(=O)OCC)cs1 | 2.67 µM | > 40 µM | Ratio IC50 [3]: >14.98; Activity [4]: Active
C=Cc1sc(-c2ccc(F)cc2)nc1C(=O)OCC | > 40 µM | > 40 µM | 
C#Cc1nc(C(=O)N2CCN(c3ccc(C(F)(F)F)cc3)CC2)cs1 | 0.037 µM |  | 
C=Cc1csc(Br)n1 | > 40 µM | > 40 µM | 
Brc1nc2ccccc2[se]1 | > 40 µM | > 40 µM | 
C#Cc1nc2ccccc2n1C | 8.14 µM | 19.4 µM | Ratio IC50 [3]: 2.37; Activity [16]: Active
C#Cc1ccccn1 | > 40 µM | > 40 µM | 
C#Cc1nc(C(=O)N2CCN(CC)CC2)cs1 | > 1 µM |  | 
Brc1nc2ccccc2o1 | > 40 µM | > 40 µM | 
